This note sets out measurements from paper PMC4091728 (Chembiochem : a European journal of chemical biology, 2014).

Usually Kd stands for a measure of binding affinity in units of concentration. A high value points to weaker binding.

The subject of test [1] is Trypanosoma cruzi (CA-I/72 trypomastigotes) in mouse C2C12 myoblasts. In words: EC50 in cell-based assay using T. cruzi-infected mouse C2C12 myoblasts. As to conditions: highest concentration 10 μM.
Another test has as its target TcCYP51 (Trypanosoma cruzi, UniProt Q7Z1V1). Put plainly: Binding affinity by UV-vis spectroscopy. The essentials: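 Recombinant TcCYP51 at 1 μM in 100 mM potassium phosphate, pH 7.5, with 10% glycerol, at 23°C, in a 1-cm quartz cuvette. Titrated stepwise with test compound from a 100 μM DMSO stock, with equal solvent added to the reference cuvette. The absorbance shift between 425 and 390 nm was fitted to the quadratic tight-binding equation to give KD.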

TcCYP51, sequence (Q7Z1V1 whole entry): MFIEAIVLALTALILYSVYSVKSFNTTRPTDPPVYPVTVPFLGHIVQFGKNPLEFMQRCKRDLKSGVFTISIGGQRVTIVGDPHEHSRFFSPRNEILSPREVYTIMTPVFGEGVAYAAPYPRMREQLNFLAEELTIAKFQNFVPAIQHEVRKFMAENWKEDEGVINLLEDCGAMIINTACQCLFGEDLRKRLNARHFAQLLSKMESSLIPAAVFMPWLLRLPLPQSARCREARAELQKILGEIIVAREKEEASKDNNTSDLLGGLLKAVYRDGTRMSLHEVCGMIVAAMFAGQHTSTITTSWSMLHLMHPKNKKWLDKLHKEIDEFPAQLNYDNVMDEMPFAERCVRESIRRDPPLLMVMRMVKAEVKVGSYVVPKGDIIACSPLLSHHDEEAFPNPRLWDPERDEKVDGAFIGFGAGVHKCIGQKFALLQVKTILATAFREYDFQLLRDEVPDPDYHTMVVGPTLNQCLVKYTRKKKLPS

In the case of `COC(=O)c1sccc1S(=O)(=O)N1CCN(c2ccc(C(=O)N[C@H](Cc3c[nH]c4ccccc34)C(=O)Nc3ccncc3)c(F)c2)CC1` [compound 7, (R)-methyl 3-((4-(4-((3-(1H-Indol-3-yl)-1-oxo-1-(pyridin-4-ylamino)propan-2-yl)carbamoyl)-3-fluorophenyl)piperazin-1-yl)sulfonyl)thiophene-2-carboxylate], the “anti-T. cruzi potency in cell culture, in words” value (“anti-T. cruzi potency” below) in test [1] is listed as “inhibited T. cruzi at the low micromolar concentrations”. This compound registered a Kd on TcCYP51 of 20 ± 7 nM.

Take `CS(=O)(=O)N1CCN(c2ccc(C(=O)N[C@H](Cc3c[nH]c4ccccc34)C(=O)Nc3ccncc3)c(F)c2)CC1` [compound 11, (R)-N-(3-(1H-Indol-3-yl)-1-oxo-1-(pyridin-4-ylamino)propan-2-yl)-2-fluoro-4-(4-(methylsulfonyl)piperazin-1-yl)benzamide]: the “anti-T. cruzi potency” value in test [1] was “failed to elicit T. cruzi inhibition in cell culture at ≤10 μM”. Further, the dissociation constant (Kd) on TcCYP51 turned out to be 19 ± 4 nM.

As to `O=C(N[C@H](Cc1c[nH]c2ccccc12)C(=O)Nc1ccncc1)c1ccc(N2CCN(S(=O)(=O)C3CC3)CC2)cc1F` [compound 10, (R)-N-(3-(1H-Indol-3-yl)-1-oxo-1-(pyridin-4-ylamino)propan-2-yl)-4-(4-(cyclopropylsulfonyl)piperazin-1-yl)-2-fluorobenzamide], the “anti-T. cruzi potency” value in test [1] was “failed to elicit T. cruzi inhibition in cell culture at ≤10 μM”. This compound also came in with a dissociation constant (Kd) on TcCYP51 of 25 ± 6 nM.

Compound `N#Cc1ccc(S(=O)(=O)N2CCN(c3ccc(C(=O)N[C@H](Cc4c[nH]c5ccccc45)C(=O)Nc4ccncc4)c(F)c3)CC2)cc1` [compound 4, (R)-N-(3-(1H-Indol-3-yl)-1-oxo-1-(pyridin-4-ylamino)propan-2-yl)-4-(4-((4-cyanophenyl)sulfonyl)piperazin-1-yl)-2-fluorobenzamide] displayed a Kd on TcCYP51 of 47 ± 19 nM.

On to `O=C(N[C@H](Cc1c[nH]c2ccccc12)C(=O)Nc1ccncc1)c1ccc(N2CCN(S(=O)(=O)c3cccs3)CC2)cc1F` [compound 3, (R)-N-(3-(1H-Indol-3-yl)-1-oxo-1-(pyridin-4-ylamino)propan-2-yl)-2-fluoro-4-(4-(thiophen-2-ylsulfonyl)piperazin-1-yl)benzamide], for which the “anti-T. cruzi potency” value in test [1] is “sub-nanomolar”. Besides, the dissociation constant Kd at TcCYP51 was ≤ 10 nM.

Take `O=C(N[C@H](Cc1c[nH]c2ccccc12)C(=O)Nc1ccncc1)c1ccc(N2CCN(S(=O)(=O)c3ccc(C(F)(F)F)cc3)CC2)cc1F` [compound 6, (R)-N-(3-(1H-Indol-3-yl)-1-oxo-1-(pyridin-4-ylamino)propan-2-yl)-2-fluoro-4-(4-((4-(trifluoromethyl)phenyl)sulfonyl)piperazin-1-yl)benzamide]: the “anti-T. cruzi potency” value in test [1] was “inhibited T. cruzi at the low micromolar concentrations”. Moreover, the Kd at TcCYP51 is ≤ 10 nM.

For `O=C(O)c1ccc(S(=O)(=O)N2CCN(c3ccc(C(=O)N[C@H](Cc4c[nH]c5ccccc45)C(=O)Nc4ccncc4)c(F)c3)CC2)cc1` [compound 8, (R)-4-((4-(4-((3-(1H-Indol-3-yl)-1-oxo-1-(pyridin-4-ylamino)propan-2-yl)carbamoyl)-3-fluorophenyl)piperazin-1-yl)sulfonyl)benzoic acid], in test [1], the “anti-T. cruzi potency” value is “failed to elicit T. cruzi inhibition in cell culture at ≤10 μM”. Besides, binding on TcCYP51 was characterised by a dissociation constant (Kd) of 20 ± 7 nM.

Take `O=C(N[C@H](Cc1c[nH]c2ccccc12)C(=O)Nc1ccncc1)c1ccc(N2CCN(S(=O)(=O)c3ccsc3C(=O)O)CC2)cc1F` [compound 9, (R)-3-((4-(4-((3-(1H-Indol-3-yl)-1-oxo-1-(pyridin-4-ylamino)propan-2-yl)carbamoyl)-3-fluorophenyl)piperazin-1-yl)sulfonyl)thiophene-2-carboxylic acid]: the “anti-T. cruzi potency” value in test [1] was “failed to elicit T. cruzi inhibition in cell culture at ≤10 μM”. Besides, at TcCYP51, the equilibrium dissociation constant (Kd) was ≤ 10 nM.

For `O=C(N[C@H](Cc1c[nH]c2ccccc12)C(=O)Nc1ccncc1)c1ccc(N2CCN(S(=O)(=O)c3cccnc3)CC2)cc1F` [compound 5, (R)-N-(3-(1H-Indol-3-yl)-1-oxo-1-(pyridin-4-ylamino)propan-2-yl)-2-fluoro-4-(4-(pyridin-3-ylsulfonyl)piperazin-1-yl)benzamide], the “anti-T. cruzi potency” value in test [1] was “inhibited T. cruzi at the low micromolar concentrations”. Also, the Kd on TcCYP51 amounted to 15 ± 6 nM.
